Compound activity deposited in PubChem by Broad Institute.
Sampled rows, rich in hits. Any-hit rate of the full collection: about 3.1%.
rRNA inh HTS = selective bacterial rRNA inhibition in E. coli. E. coli WT GFP vs humanized-ribosome RFP mutants, fluorescence, 24 h; active compounds read low; DMSO median 0, no signal -100. GFP signal change (wild-type ribosome), % (test concentration not listed). 1.6% of 350,000 active;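 active = significant combined selectivity score with lowered wild-type GFP, culture density cut under 30%, mutant RFP and density less affected; inactive = any of these conditions unmet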
E-sel inducer = induces E-selectin expression in human endothelial cells. HUVEC E-selectin immunofluorescence imaging; normalized: neutral wells 0, TNF-alpha wells 100. activation, % at 7.58 µM. 0.37% of 260,000 active;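 active = mean E-selectin-positive cell signal at least 10% of the positive control, reached in at least 60% of replicates, without over 20% cell loss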
Target sequence (P16581 whole entry, looked up): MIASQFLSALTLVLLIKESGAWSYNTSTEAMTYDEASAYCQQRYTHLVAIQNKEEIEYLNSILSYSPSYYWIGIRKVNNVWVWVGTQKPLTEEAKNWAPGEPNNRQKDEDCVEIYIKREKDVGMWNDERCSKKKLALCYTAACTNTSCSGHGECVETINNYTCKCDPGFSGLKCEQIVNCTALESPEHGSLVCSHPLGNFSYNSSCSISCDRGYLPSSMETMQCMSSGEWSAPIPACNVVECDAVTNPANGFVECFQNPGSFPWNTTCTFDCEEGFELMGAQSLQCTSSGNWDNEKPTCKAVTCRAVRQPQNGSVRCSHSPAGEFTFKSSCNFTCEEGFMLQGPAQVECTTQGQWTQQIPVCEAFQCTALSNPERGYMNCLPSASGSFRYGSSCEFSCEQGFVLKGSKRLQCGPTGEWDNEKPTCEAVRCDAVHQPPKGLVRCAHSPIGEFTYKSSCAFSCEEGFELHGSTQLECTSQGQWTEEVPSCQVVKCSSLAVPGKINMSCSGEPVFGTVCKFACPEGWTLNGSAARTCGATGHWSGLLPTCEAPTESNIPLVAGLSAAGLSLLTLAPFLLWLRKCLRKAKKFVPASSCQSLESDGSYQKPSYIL
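assay system = HUVEC, human umbilical vein endothelial cells | input = 3,000 HUVEC seeded per well | medium = EGM-2 growth medium on 0.1% gelatin-coated wells | dosing = one compound dose added by pin transfer | signal = immunofluorescence imaging | read-out basis = % PE-positive cells | control set = TNF-alpha, DMSO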
DENV2 CPE = protects cells from dengue virus 2 cytopathic effect | DENV2-infected cells, cytopathic effect rescue, plate reader | CPE inhibition, % at 9.99 µM | 1.7% of 350,000 active; in the data active = CPE inhibition above about 20%, passing the limit was not always enough; tested in BHK-21 cells
Cneo AK release = causes C. neoformans cell lysis. 0.2% of 360,000 active. lysis activity, % at 15 µM. AID 651654. adenylate kinase release luminescence, 4 h; normalised: neutral wells 0, clomiphene wells 100;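 active = mean lysis activity across replicates of at least 80%, whatever share of replicates individually reach that level; inactive = mean lysis activity below 80%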
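Material: C. neoformans cells; Schedule: 4 h static compound exposure, 37 °C, read 1 h post-reagent; Measured by: adenylate kinase release luminescence; Read-out: signal increase indicating cell lysis; Controls: Clomiphene as positive lysis control.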
miR-122 sensor = blocks miR-122 activity in Huh7 sensor cells; Huh7 miR-122 Renilla luciferase sensor, 48 h; neutral wells = 0, positive control = 100; activation (reporter increase), % at 12.5 µM; 0.3% of 340,000 active;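 active = mean replicate activation score at least 90 and every replicate individually at or above 90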;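 also: higher luciferase means less miR-122 activity so hits act as miR-122 inhibitors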
A number is an active result; - = inactive; ? = inconclusive; . = not tested or not shown; ! = repeats disagree.

SMILES | rRNA inh HTS | E-sel inducer | DENV2 CPE | Cneo AK release | miR-122 sensor
CNC(=O)C[C@H]1CC[C@@H]2[C@H](COc3ccc(NC(=O)Nc4cccc(C)c4)cc3C(=O)N2C)O1 | - | - | ? | - | -
O=C(NC[C@H]1CC[C@@H]2[C@@H](CN2S(=O)(=O)c2ccccc2[N+](=O)[O-])O1)C1CCCC1 | . | . | - | . | .
COc1ccc(NC(=O)c2ccc(-c3ccc([N+](=O)[O-])cc3)o2)cc1OC | -42.3 | . | - | - | -
NC(=O)C1(c2ccccc2)OC1c1ccccc1 (stereo not drawn) | - | - | 41 | - | .
O=C([C@@H]1[C@@H](CO)[C@@H]2Cn3c(cccc3=O)[C@H]1N2Cc1cccc(Cl)c1)N1CCOCC1 | - | - | - | 98 | .
O=c1[nH]c(CN2CCN(c3ccc(O)cc3)CC2)nc2scc(-c3ccc(Cl)cc3)c12 | -24 | - | - | . | .
CCCN[C@@H]1C(=O)N2C(C(=O)OCCC)=C(C)CS[C@H]12 | - | . | 72 | - | -
COc1ccc(NC(=O)Nc2ccc3c(c2)C(=O)N([C@@H](C)CO)C[C@H](C)[C@H](CN(C)S(=O)(=O)c2ccc(Cl)cc2)OCCCC[C@@H](C)O3)cc1 | - | . | ? | - | -
O=C(C[C@@H]1C=C[C@@H](NC(=O)C2CCC2)[C@@H](CO)O1)NC1CCC1 | - | - | - | - | -
Cc1ccccc1S(=O)(=O)N1CC[C@@H]2[C@H](CO)N(C)c3ccc(Br)cc3[C@@H]21 | - | - | - | - | -
Cc1ccc(C(=O)N/C(=C\c2ccc(-c3cccc([N+](=O)[O-])c3)o2)C(=O)NCCCN(C)C)cc1 | -29 | - | - | - | -
O=C(C1=C[C@@H](c2ccc3c(c2)OCO3)C[C@@H](OCCCCO)O1)N1CCN(Cc2ccc3c(c2)OCO3)CC1 | - | - | - | - | -
CCCN1[C@@H]2Cn3c(ccc(/C=C/c4ccccc4)c3=O)[C@H]1[C@@H](C(=O)NCc1ccccn1)[C@@H]2CO | - | - | - | - | -
COc1ccc(CN2CN(S(=O)(=O)c3cccs3)c3nc4ccccc4nc32)cc1 | -42 | - | - | . | .
CN1CCN(C(=O)C2CC(=O)N(c3ccc(Cl)cc3)C2)CC1 (stereo not drawn) | - | . | - | - | -
CNC[C@H]1OCCCC[C@@H](C)Oc2ccc(NC(=O)c3ccccc3)cc2C(=O)N([C@H](C)CO)C[C@@H]1C | - | - | - | - | -
C=CCN(CC=C)S(=O)(=O)c1ccc2nc(NC(=O)C(C)C)sc2c1 | . | . | . | - | 122
COc1cc(C)c(Cl)cc1S(=O)(=O)NCc1ccco1 | . | . | . | - | 105.2
N[C@H]1CC[C@@H](CCn2cc(-c3ccccn3)nn2)O[C@H]1CO | - | - | - | - | -
COc1cccc(C(=O)Nc2ccc3c(c2)OC[C@H](C)NC[C@H](C)[C@@H](OC)CN(C)C3=O)c1 | - | - | 25 | . | .
C[C@H](CO)N1C[C@H](C)[C@@H](CN(C)C(=O)c2ccccc2)Oc2ncc(C3=CCCCC3)cc2C1=O | - | - | - | - | -
CN(C)S(=O)(=O)c1cccc(NC(=O)c2cccc(NS(=O)(=O)c3ccccc3)c2)c1 | - | - | - | - | .
C[C@H]1CN([C@@H](C)CO)C(=O)c2cc(Br)cnc2O[C@H]1CN(C)S(=O)(=O)c1ccc(F)cc1 | - | - | - | - | -
NC(=O)c1cc(C(=O)c2ccc(Cl)cc2Cl)c[nH]1 | - | - | 32.8 | . | -
Cc1cc(Cl)c(OCCCNC2CCCC2)c(Br)c1 | - | . | 27 | - | .
SMILES | rRNA inh HTS | E-sel inducer | DENV2 CPE | Cneo AK release | miR-122 sensor
COc1ccc2c3c(n(C)c2c1)[C@H](CO)N(C(=O)c1ccccc1)CC31CN(C)C1 | - | - | - | . | .
C/C=C/c1ccc2c(c1)O[C@H](CN(C)C(=O)Cc1cccnc1)[C@@H](C)CN([C@@H](C)CO)S2(=O)=O | - | - | - | - | -
Cc1noc(C)c1S(=O)(=O)N(C)C[C@H]1Oc2ccc(NC(=O)Cc3ccccc3)cc2CC(=O)N([C@@H](C)CO)C[C@@H]1C | - | - | - | - | -
CCCOc1ccc(CSc2nc3ccccc3[nH]2)cc1 | . | . | . | . | -
Cc1ccccc1-n1cnc2c(sc3nc(N4CCOCC4)c4c(c32)CCCC4)c1=O | - | . | 42 | . | .
COc1ccc(S(=O)(=O)N2CC[C@H]3[C@@H](CO)N(C)c4ccc(C5=CCCCC5)cc4[C@H]32)cc1 | - | - | - | - | -
O=C(O)c1ccc(/C=N/Nc2cccc(C(F)(F)F)c2)cc1 | -41 | - | . | - | -
CCN(C(=O)COC(=O)CN1C(=O)c2ccccc2C1=O)c1ccccc1 | - | - | - | - | -
CN(C)c1ccc(NC(=S)NC23CC4CC(CC(C4)C2)C3)cc1 | - | 73.3 | - | - | -
COc1ccc(NC(=O)N(C)C[C@@H]2Oc3ccc(NC(=O)CCC(F)(F)F)cc3C(=O)N([C@@H](C)CO)C[C@@H]2C)cc1 | - | - | - | - | -
CC(C)OP(=O)(c1ccc(N(C)C)cc1)C(Nc1ccccc1)c1ccccc1 (stereo not drawn) | -27.4 | . | - | . | .
O=C1NC[C@@H](CCCCN2CCN(CCc3ccc(O)cc3)C(=O)C2=O)N(Cc2ccccc2)C1=O | - | . | 87 | . | .
CC1CCC(CN2CCN=C2Nc2ccccc2)CC1 (stereo not drawn) | - | - | 40 | - | -
C[C@H](CO)N1C[C@H](C)[C@@H](CN(C)Cc2ccc(Cl)c(Cl)c2)OCCCC[C@H](C)Oc2ccc(NC(=O)Nc3ccccc3)cc2C1=O | - | . | - | - | -
COc1ccc2c3c([nH]c2c1)[C@H](CO)N(CC1CC1)CC31CN(C(=O)c2ccccc2)C1 | - | - | - | . | .
COc1ccc2c3c([nH]c2c1)[C@@H](CO)N(Cc1ccccc1)CC31CCN(S(=O)(=O)c2ccc(C)cc2)CC1 | - | - | - | . | .
Nc1ccccc1C(=O)NNc1c2ccccc2nc2ccccc12 | -19.6 | - | - | - | -
